Measured values published in paper PMC10498798 (Mycobiology, 2023).
Converted amounts (≈) assume the structure as drawn. “Also recorded” adds a separate entry of the source. Where two headings read alike, the source gives them in different places.

Assays:
[1] = target: α-glucosidase from Saccharomyces cerevisiae; assay: Alpha-glucosidase inhibitory assay; assay type: biochemical; details: for α-glucosidase inhibition rate: concentration of 400 µg/mL; for IC50: read-out: IC50 α-glucosidase, µM equivalent, converted from µg/mL
[2] = test system: A549 (Human lung carcinoma); assay: MTT cytotoxic assay, A549; assay type: cell-based; details: for IC50: Homo sapiens, A549, 36 h, read-out: IC50 A549
[3] = test system: MCF-7 (Human breast adenocarcinoma); assay: MTT cytotoxic assay, MCF-7; assay type: cell-based; details: for IC50: Homo sapiens, MCF7, 36 h, read-out: IC50 MCF-7
[4] = test system: NO production in LPS-stimulated RAW 264.7 macrophages; assay: Nitrite; assay type: cell-based, murine
Outline: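 RAW 264.7 cells were seeded at 2x10^5 per well and grown to about 70% confluence, then serum-starved in 1% FBS medium. Test compound was given at non-cytotoxic concentrations for 24 h at 37 °C, then cells were stimulated with 1 µg/mL LPS for 24 h. Supernatant nitrite was measured with Griess reagent (30 °C, 20 min) at 550 nm against a sodium nitrite standard curve. Runs were in triplicate, and IC50 came from inhibition-concentration plots.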

[5] = test system: Vero cells (monkey kidney epithelial cells); assay: MTT cytotoxic assay, Vero cells; assay type: cell-based; details: for IC50 Vero: MTT; for IC50: Primates, Vero
[6] = target: T1, porcine pancreatic lipase (Type II) (Sus scrofa, UniProt P00591); assay: Lipase inhibitory assay; assay type: biochemical; details: for inhibition at 125 µg/mL / inhibition at 250 µg/mL / inhibition at 500 µg/mL: read-out: Enzyme inhibition (pancreatic lipase)
T1 sequence (P00591 1-450): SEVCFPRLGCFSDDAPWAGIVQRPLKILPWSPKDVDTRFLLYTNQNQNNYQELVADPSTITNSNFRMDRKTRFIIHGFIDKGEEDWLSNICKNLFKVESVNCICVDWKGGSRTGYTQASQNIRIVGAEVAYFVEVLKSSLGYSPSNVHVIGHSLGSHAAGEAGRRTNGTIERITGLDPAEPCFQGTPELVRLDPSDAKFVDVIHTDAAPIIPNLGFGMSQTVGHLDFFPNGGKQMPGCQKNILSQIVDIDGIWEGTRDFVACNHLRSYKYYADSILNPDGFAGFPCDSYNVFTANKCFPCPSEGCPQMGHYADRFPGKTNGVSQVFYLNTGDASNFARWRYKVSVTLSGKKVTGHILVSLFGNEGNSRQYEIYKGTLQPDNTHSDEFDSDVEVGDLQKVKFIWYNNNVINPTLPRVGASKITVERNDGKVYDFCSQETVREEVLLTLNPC
Outline: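 Porcine pancreatic lipase (Type II, 0.1 mg) was mixed with 6.66 μM p-nitrophenyl palmitate in ethanol/acetonitrile (2:1, v/v) and test compound in 0.061 M Tris-HCl, pH 8.5. The mixture was incubated at 37 °C for 25 min, stopped with ethanol, and substrate hydrolysis read at 405 nm. Runs were in triplicate. IC50 was estimated from inhibition-versus-concentration plots.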

RAW 264.7 macrophages = assay: MTT cell viability of RAW 264.7 macrophages; assay type: cell-based, murine
Outline: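 RAW 264.7 cells were kept in DMEM with 10% FBS and penicillin/streptomycin at 37 °C, 5% CO2. Exponential-phase cells (5x10^4 per well) were exposed to serially diluted test compound (50-25-12.5-6.25 µg/mL) plus 1 µg/mL LPS for 36 h. MTT (0.5 mg/mL) was then added for 4 h at 37 °C. Formazan was dissolved in DMSO and read at 570 nm. Runs were in triplicate.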

[7] = test system: Hep-G2 (Human hepatocellular carcinoma); assay: MTT cytotoxic assay, Hep-G2; assay type: cell-based; details: for IC50: Homo sapiens, HepG2, 36 h, read-out: IC50 Hep-G2
[8] = Mus musculus, RAW264.7, read-out: NO inhibition
[9] = 36 h, read-out: IC50 Vero, MTT, 36 h
[10] = read-out: IC50 Vero, μM equivalent, converted from µg/mL

SMILES: CC(C)[C@@H](C)/C=C/[C@@H](C)[C@H]1CCC2=C3C=C[C@@]4(O)C[C@@H](O)CC[C@]4(C)[C@H]3CC[C@@]21C [Compound (3), (3β,5α,22E)-ergosta-6,8(14),22-triene-3,5-diol]
- IC50 α-glucosidase [1]: 25.81 mg/L (≈ 62.5 µM)
- α-glucosidase inhibition rate [1]: greater than 50%
- IC50 [1]: 60 µM
- IC50 [2]: 18.5 mg/L (≈ 44.9 µM)
- IC50 [3]: 16.5 mg/L (≈ 39.9 µM)
- inhibition at 1 µg/mL [4, 8]: 32.8 ± 0.73%
- inhibition at 5 µg/mL [4, 8]: 55.2 ± 1.2%
- inhibition at 25 µg/mL [4, 8]: 71.4 ± 1.38%
- IC50 Vero ([5]; 36 h): 18.40 mg/L (≈ 44.6 µM)
- IC50 [5, 9]: 10.4 mg/L
- IC50 [5, 10]: 24.2 µM
- IC50 [6]: > 1210 µM
- inhibition at 125 µg/mL [6]: 1.29 ± 1.11%
- inhibition at 250 µg/mL [6]: 12.1 ± 0.95%
- inhibition at 500 µg/mL [6]: 23.8 ± 2.31%
- Cell survival (RAW 264.7 macrophages; test concentration 1 µg/mL): 93.19 ± 0.49%
- Cell survival (RAW 264.7 macrophages; test concentration 5 µg/mL): 93.86 ± 1.33%
- Cell survival (RAW 264.7 macrophages; test concentration 25 µg/mL): 82.31 ± 0.78%
- Cell survival (RAW 264.7 macrophages; test concentration 50 µg/mL): 1.70 ± 0.27%
- IC50 [7]: 2.89 mg/L (≈ 7 µM)

SMILES: Cc1c2ccncc2c(C)c2c1[nH]c1ccccc12 [Ellipticine, reference compound]
- IC50 [2]: 1.38 mg/L (≈ 5.6 µM)
- IC50 [3]: 2.69 mg/L (≈ 10.9 µM)
- IC50 [5, 9]: 8.61 mg/L
- IC50 [7]: 1.26 mg/L (≈ 5.12 µM)

SMILES: COc1cc(O)cc(O)c1C(=O)/C=C/c1ccccc1 [Cardamonin, reference compound]
- NO half-maximal inhibitory concentration (IC50) ([4]; LPS-stimulated RAW 264.7): 0.62 mg/L
- NO inhibition ([4]; test concentration 0.81 µg/mL (3 µM), LPS 1 µg/mL): 86.93 ± 0.96%
- Cell survival (RAW 264.7 macrophages; test concentration 0.81 µg/mL (3 µM)): 71.80 ± 0.51%

SMILES: CC(C)[C@@H](C)/C=C/[C@@H](C)[C@H]1CC[C@H]2C3=C[C@@H](O)[C@@]4(O)C[C@@H](O)CC[C@]4(C)[C@H]3CC[C@]12C [Compound (1), cerevisterol]
- α-glucosidase inhibition rate [1]: 12.69 ± 1.06%
- IC50 [2]: > 50 mg/L
- IC50 A549 ([2]; MTT, 36 h): no significant effect; also recorded: did not show any cytotoxicity
- IC50 [3]: > 50 mg/L
- IC50 MCF-7 ([3]; MTT, 36 h): no significant effect; also recorded: did not show any cytotoxicity
- inhibition at 1 µg/mL [4, 8]: 14.4 ± 1.5%
- inhibition at 5 µg/mL [4, 8]: 30.9 ± 1.04%
- inhibition at 25 µg/mL [4, 8]: 48.8 ± 1.43%
- inhibition at 50 µg/mL [4, 8]: 54.2 ± 1.27%
- IC50 Vero ([5]; 36 h): did not show any cytotoxicity
- IC50 [5, 9]: > 50 mg/L
- inhibition at 500 µg/mL [6]: 0%
- Cell survival (RAW 264.7 macrophages; test concentration 1 µg/mL): 98.05 ± 0.67%
- Cell survival (RAW 264.7 macrophages; test concentration 5 µg/mL): 97.69 ± 1.20%
- Cell survival (RAW 264.7 macrophages; test concentration 25 µg/mL): 96.78 ± 0.63%
- Cell survival (RAW 264.7 macrophages; test concentration 50 µg/mL): 98.40 ± 1.73%
- IC50 [7]: > 50 mg/L
- IC50 Hep-G2 ([7]; MTT, 36 h): no significant effect; also recorded: did not show any cytotoxicity

SMILES: CC(C)[C@@H](C)/C=C/[C@@H](C)[C@H]1CC[C@@H]2[C@]1(C)CC[C@H]1[C@]23C=C[C@]2(C[C@@H](O)CC[C@]12C)OO3 [Compound (2), ergosterol peroxide]
- IC50 α-glucosidase [1]: 21.89 mg/L (≈ 51.1 µM)
- α-glucosidase inhibition rate [1]: greater than 50%
- IC50 [1]: 51.1 µM
- IC50 [2]: 22.5 mg/L (≈ 52.4 µM)
- IC50 [3]: 27.1 mg/L (≈ 63.2 µM)
- inhibition at 1 µg/mL [4, 8]: 28 ± 0.84%
- inhibition at 5 µg/mL [4, 8]: 56.7 ± 1.29%
- inhibition at 25 µg/mL [4, 8]: 81.4 ± 1.35%
- IC50 Vero ([5]; 36 h): 14.93 mg/L (≈ 34.8 µM)
- IC50 [5, 10]: 11.5 µM
- IC50 [6]: > 1170 µM
- inhibition at 125 µg/mL [6]: 2.54 ± 1.6%
- inhibition at 250 µg/mL [6]: 11.7 ± 2.13%
- inhibition at 500 µg/mL [6]: 25.9 ± 1.24%
- Cell survival (RAW 264.7 macrophages; test concentration 1 µg/mL): 98.08 ± 1.26%
- Cell survival (RAW 264.7 macrophages; test concentration 5 µg/mL): 83.99 ± 1.05%
- Cell survival (RAW 264.7 macrophages; test concentration 25 µg/mL): 60.87 ± 2.21%
- Cell survival (RAW 264.7 macrophages; test concentration 50 µg/mL): 2.18 ± 0.68%
- IC50 [7]: 16.2 mg/L (≈ 37.8 µM)
